Assay results reported in ChEMBL document CHEMBL4513216, “Probing the Open Global Health Chemical Diversity Library for Multistage-Active Starting Points for Next-Generation Antimalarials” (ACS Infect Dis, 2020).

test: Toxicity liver stage against HepG2, at 10uM; type: cell-based; parameters: test concentration 10 uM, cell line HepG2-A16-CD81EGFP; details: human, HepG2-A16-CD81EGFP cells; read-out: INHIBITION
Method in brief: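 Uninfected HepG2-A16-CD81EGFP cells, 3 × 10^3 per well, 1536-well, plated on prespotted compound at 10 μM final, parasite-free screening media added to match infected plates; puromycin 10 μM positive, DMSO 0.5% negative; run in parallel with 48 h PbLuc assay at 37 °C, 5% CO2; viability by CellTiter-Glo luminescence, normalized to controls.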

Row | Structure (SMILES) | cytotoxicity at 10 µM [%]
1 | CC(=O)NCCOc1cccc(Br)c1 | -3.06
2 | CS(=O)(=O)N1CCOC2(CCCN(c3ncc(F)cn3)C2)C1 (stereo not given) | 5.98
3 | NC(=O)C1CCN(CCc2ccc(NCc3ccsc3)cc2)CC1 | 0.867
4 | COCCN1CCC(CN(CC2CCCO2)C(=O)C2CCOCC2)CC1 (stereo not given) | -0.401
5 | CN(CC(=O)N1CC(C)(C)[C@@](C)(O)C1)Cc1ccncc1 | -49.4
6 | CN(Cc1cnn(C)c1)C(=O)NCc1nnc2n1CCC2 | -4.1
7 | COc1cccn(CC(=O)N(C)CCOc2cc(C)cc(C)c2)c1=O | -10.6
8 | O=C1CCCC2(CCN(C(=O)c3ccccn3)CC2)N1 | 3.03
9 | Fc1ccc(CN2Cc3nccn3CC(CN3CCOCC3)C2)cc1 (stereo not given) | -73.7
10 | O=c1c2c[nH]c(N3CCOCC3)nc-2cn1-c1ccc2c(c1)OCO2 | -13.1
11 | CCn1c(CC2CCN(C(=O)C3CNCCO3)CC2)nn(C)c1=O (stereo not given) | 2.14
12 | COc1ccc(-c2nnc([C@H]3CCN(CC4CC4)C3)o2)cc1 | -4.6
13 | Fc1ccc(-c2nc(CN3CCCCC3Cn3cncn3)co2)cc1 (stereo not given) | -8.18
14 | CC(NC1(CNS(C)(=O)=O)CCOCC1)c1ccccc1 (stereo not given) | 6.72
15 | O=C(O)c1cc2c(nc1-c1ccoc1)CCN(Cc1ccco1)CC2 | -78.9
16 | CCc1nc(CN2CCCN(C(=O)c3cnc[nH]3)CC2)cs1 | -9.39
17 | c1ccc(CN2CCc3ncnc(C4CCOC4)c3CC2)nc1 (stereo not given) | 8.88
18 | Cc1ccccc1CC(=O)N[C@@H]1CCC[C@@H](N2CCNC(=O)C2)[C@@H]1O | -24.5
19 | Cc1c(C(=O)NC2(C#N)CCCC2)nnn1-c1ccccc1Cl | -6.75
20 | CN(C)c1cccc(C2CCCN2Cc2nnnn2C2CC2)c1 (stereo not given) | 5.15
21 | COc1cc(N2C[C@@H]3COC[C@]3(COCc3ccccn3)C2)ncn1 | -73.2
22 | CC(=O)Nn1c(C)cc(CN2CCC(C(=O)N3CCCC3)CC2)c1C | 1.57
23 | CC1(c2ccccc2)CCCN(C(=O)c2ccn3nnnc3c2)C1 (stereo not given) | 22.6
24 | O=C(NCc1cccs1)C1CCCN(c2cc(-n3cncn3)ncn2)C1 (stereo not given) | 0.827
25 | CC(=O)Nc1nccn1Cc1ccccc1Cl | -8.1
26 | CCOCC(=O)N1CCCn2c(CN3CCOCC3)nnc2C1 | -132
27 | CCc1cc(O)nc(C2CCCN2C(=O)c2cc(C)no2)n1 (stereo not given) | 2.69
28 | Cc1nc(C)c(C)c(N2CCC3(CCN(C)C3)C2)n1 (stereo not given) | -4.88

Row | Structure (SMILES) | cytotoxicity at 10 µM [%]
29 | Cc1noc(C2CCN(C(=O)C3CCCO3)CC2)n1 (stereo not given) | 3.95
30 | CC1CCCN(C(=O)Nc2cccc(CN3CCOC3=O)c2)C1 (stereo not given) | 18.3
31 | Cc1noc(CN(C)Cc2cnc(N3CCOCC3)nc2)n1 | -14
32 | CC1CCCCN1CCNC(=O)NCc1ccc(C#N)cc1F (stereo not given) | 0.616
33 | Nc1ncncc1-c1noc([C@@H]2CCCN2CCCc2ccccc2)n1 | 1.58
34 | C[C@@H]1CN(Cc2ccccn2)C[C@]12CCN(Cc1cccnc1)C2=O | -4.54
35 | COCC(NC(=O)c1ccc[nH]1)c1cccc(C(F)(F)F)c1 (stereo not given) | -2.54
36 | CC(=O)N1CCC(Oc2ccc(C#N)cc2)CC1 | -83.4
37 | COC(=O)c1ccc(N(C(=O)c2cc(Cl)ccn2)C(C)C)c(C)c1 | 7.51
38 | N#Cc1ccc(C(=O)N2CC[C@H]3[C@H]2CCN3CC2CC2)cc1 | -9.87
39 | CCNc1ccnc(CN2CCCC2C(=O)Nc2nccs2)c1 (stereo not given) | 4.32
40 | Cc1ccc(N(C)Cc2nnnn2C2CC2)c(C)c1 | 8.81
41 | CCN(CC)C(=O)Cn1ccc2cc(NC(=O)C3CCCCC3)ccc21 | -5.04
42 | Cc1nn(C)c(C)c1S(=O)(=O)N(CC(N)=O)CC(C)C | 10.5
43 | CCCN1CCC(CC(=O)N2CCC(C(O)c3nccn3C)CC2)CC1 (stereo not given) | -1.13
44 | CC(C)CC(c1nc(-c2cnn(C)c2)no1)N1CCCCC1=O (stereo not given) | -42
45 | CCN1CC2(CC1=O)CN(Cc1ccco1)CCN(C(=O)C(C)C)C2 (stereo not given) | -4.51
46 | c1ccc(CCN2CCOC3(CCc4ccccc43)C2)nc1 (stereo not given) | -4
47 | CC1CCN(c2ccnc3ccc(Br)cc23)CC1 | 15.4
48 | Cc1ccccc1-n1cc(CN(C)C(=O)CC2C(=O)NCCN2C)cn1 (stereo not given) | 6.89
49 | Cc1nc(C)n(CC2CN(CCC(=O)N3CCCCC3)CCO2)n1 (stereo not given) | -4.64
50 | CCc1nccn1C1CCCN(C(=O)c2csc(C3CC3)n2)C1 (stereo not given) | -9.39
51 | Cc1[nH]c2c(F)cccc2c1CC(=O)NCc1csc(N(C)C)n1 | -1.43
52 | Cc1nnsc1C(=O)NCc1cccnc1N(C)C | -12.2
53 | COc1ccc(OC)c(C(O)CN2CC(n3cccn3)C2)c1 (stereo not given) | -8.42
54 | CCN1CCN(C)C(=O)C12CCN(Cc1csc(C)n1)CC2 | 1.53
55 | Cc1ccc(CN2C[C@@H](C(=O)O)[C@H](c3cccnc3)C2)s1 | 4.17
